Published values from different studies.
Organism: Trypanosoma brucei
Read-out: parasite growth

Cc1ccc(C(=O)Nc2ccc(S(=O)(=O)O)c3cc(S(=O)(=O)O)cc(S(=O)(=O)O)c23)cc1NC(=O)c1cccc(NC(=O)Nc2cccc(C(=O)Nc3cc(C(=O)Nc4ccc(S(=O)(=O)O)c5cc(S(=O)(=O)O)cc(S(=O)(=O)O)c45)ccc3C)c2)c1 gave an EC50 of 50 nM (RHODESIENSE).
O=c1c(O[C@@H]2O[C@H](CO)[C@@H](O)[C@H](O)[C@H]2O)c(-c2ccc(O)c(O)c2)oc2cc(O)cc(O)c12 has an EC50 of > 20000 nM (resazurin; 48 h).
With COc1ccc(C(=O)CSc2nc(C)cc(C)c2C#N)cc1 the EC50 was > 64000 nM (resazurin).
The EC50 of COc1ccc2c(c1)c(=O)c(C(=O)NN)cn2Cc1ccc(C)cc1 is reported as > 4000 nM (resazurin; 72 h).
N=C(N)c1ccc(OCCCCCOc2ccc(C(=N)N)cc2)cc1 has an EC50 of 9 nM (SYBR Green; GAMBIENSE).
COc1cccc(C(=O)C[S+]([O-])c2nc(C)cc(C)c2C#N)c1 (stereo not drawn) gave an EC50 of 25400 nM (resazurin).
Cc1ccc(Cn2cc(C(=O)N/N=C/c3ccc([N+](=O)[O-])o3)c(=O)c3cc(Cl)ccc32)cc1 has an EC50 of 420 nM (resazurin; 72 h).
The EC50 of Cc1cc(C)c(C#N)c(SCC(=O)c2ccccc2O)n1 is reported as > 64000 nM (resazurin).
For CCCCCC(=O)NC(Cc1ccc(NC(=O)OC(C)(C)C)cc1)C(=O)NC(Cc1ccc(NC(=O)OC(C)(C)C)cc1)C(=O)NC(CC(C)C)C(=O)C1(C)CO1 (stereo not drawn), the EC50 was 465 nM (SYBR Green; 72 h).
